The nature of assay [1]: reduced viability of SK-BR-3 breast cancer cells – cell-based, 24 h, human, pilot screen (AID 572;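 active means viability at or below 10% of carrier control in both of two separate runs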;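 further: compound exposure lasted between 18 and 24 h rather than exactly 24 h; 100% = carrier-treated control wells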). The following applies: SK-BR-3 viability, CellTiter-Glo luminescence, at 10 µM, stronger effect = lower value. (In general: ATP-based viability assays read luminescence as a measure of living cells.)
A short description of assay [2]: HUVEC growth inhibition – cell-based, human, primary screen (AID 575;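 active means viability at or below 30% in both replicate assays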;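 further: 100% = median of untreated cell wells with 0.1% DMSO on each plate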). The settings on record: HUVEC proliferation, CellTiter-Glo luminescence, 72 h; at 10 µM; stronger effect = lower value. The essentials:
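Material: primary human umbilical vein endothelial cells / Schedule: 72 h exposure, 37 °C, 5% CO2, 30 min RT equilibration / Signal: ATP-based CellTiter-Glo luminescent read / Read-out basis: percent of median DMSO-control luminescence / Control set: 32 DMSO-only cell-control wells (high), 32 MePR drug-control wells (low) per plate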

Assay [3] can be described thus: H69AR cell proliferation blockers – human, duplicate replicates, primary screen (AID 580).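 Further: 100% = mean luminescence of untreated wells and 0% = no signal.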 The following applies: H69AR lung tumor cells viability, ATP luminescence, 72 h; at 10 µM; stronger effect = lower value.
The nature of assay [4]: MRP1 drug-resistance reversers in H69AR cells – cell-based, doxorubicin co-treatment, pilot screen (AID 601;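 active means viability loss from added drug above about 55%, and viability with drug at most 40%, in both replicates, limit read from the data, passing the limit was not always enough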). The following applies: CellTiter-Glo, 72 h, at 10 µM; for differential viability (reversal): stronger effect = higher value.
Assay [5] can be described thus: yeast transport mutant growth inhibition pilot in 384-well plates, post-Golgi transport modulator project (AID 636; in the data active means inhibition above about 31%). The following applies: absorbance 615 nm, about 18 h, stronger effect = higher value.
Assay [6] is described as follows: growth suppression of yeast trafficking mutant, preliminary HTS, modulators of trafficking downstream of Golgi apparatus project, 1536-format plate, OD 615 nm (AID 637; in the data active means inhibition above about 30%). The settings on record: yeast transport mutant growth, absorbance 615 nm, 18 h; stronger effect = higher value.
[7] abbreviates: H69AR cells + 2 uM doxorubicin, measured here: viability with 2 uM doxorubicin, stronger effect = lower value.
[8] abbreviates: H69AR cells, compound alone cytotoxicity.

SMILES strings stand for the structures. Calls of active or inactive are those of the source.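 How the source made its calls, unless noted: active means viability at or under a set limit in both replicates, limit being median viability minus 3 SD (cut at about 48% in these data, passing the limit was not always enough); inconclusive means at or under the limit in just one replicate; inactive means at or above the limit in both replicates.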

Among the data in PubChem BioAssay are viability, differential viability (reversal) and inhibition values, retold here.

The term viability denotes a read-out of living cells in per cent, often relative to untreated cells. Usually inhibition stands for the change of the read-out against control, counted positive when it falls.

Regarding `CC(C)(C)n1ncc2c(=O)n(CC(=O)NCc3ccccc3)cnc21`, the viability in assay [1] is 90% (inactive); in assay [2], 54.7% (inactive); in assay [3], 15.5% (active); in assay [4] (setting [7]), 63.9%; in assay [4] (setting [8]), 15.5%. The differential viability (reversal) in assay [4] (H69AR cells + 2 uM doxorubicin) was -48.5% (inactive). Besides, the inhibition in assay [5] was -1.2% (inactive); in assay [6], -1.27% (inactive).
Consider `CN(Cc1ccccc1)C(=O)c1cc(-c2ccc(Br)cc2)on1`, for which the viability in assay [1] was 80% (inactive); in assay [2] it was 94.2% (inactive); in assay [3], 103% (inactive); in assay [4] (setting [7]), 95.3%; in assay [4] (setting [8]), 103%. Besides, the differential viability (reversal) in assay [4] (H69AR cells + 2 uM doxorubicin) is 7.97% (inactive). In addition, the values for the inhibition in assay [5] and in assay [6] were -4% (inactive) and -3.45% (inactive), respectively.
Turning to `Cc1cc(=O)n2nc(N3CCC(C(=O)N4CCN(Cc5ccccc5)CC4)CC3)sc2n1`, the viability in assay [1] is 97% (inactive); in assay [2], 108% (inactive); in assay [3] it was 91.1% (inactive); in assay [4] (setting [7]), 84.1%; in assay [4] (setting [8]), 91.1%. The differential viability (reversal) in assay [4] (H69AR cells + 2 uM doxorubicin) was 7.01% (inactive). The results for the inhibition in assay [5] and in assay [6] were -3.24% (inactive) and -1.27% (inactive), respectively.
On to `O=C(O)c1ccc(COc2ccc(Cl)cc2)o1`, for which the viability is 92% (inactive) in assay [1]; 84.7% (inactive) in assay [2]; 98.1% (inactive) in assay [3]; 88.1% in assay [4] (setting [7]); 98.1% in assay [4] (setting [8]). Besides, the differential viability (reversal) in assay [4] (H69AR cells + 2 uM doxorubicin) is 9.97% (inactive). The figures for the inhibition in assay [5] and in assay [6] were -0.26% (inactive) and -2.13% (inactive), respectively.
Take `C1CNCCNCCNCCN1`: the viability in assay [1] is 101% (inactive); in assay [2], 113% (inactive); in assay [3], 95.7% (inactive); in assay [4] (setting [7]), 95.5%; in assay [4] (setting [8]), 95.7%. In addition, in assay [4] (H69AR cells + 2 uM doxorubicin), the differential viability (reversal) is 0.16% (inactive). For the same compound, the inhibition is -0.26% (inactive) in assay [5] and 2.83% (inactive) in assay [6].
Regarding `Cn1c(=O)cc(OCCCC(=O)N2CCCCC2)c2ccccc21`, the viability is 98% (inactive) in assay [1]; 87.5% (inactive) in assay [2]; 91.5% (inactive) in assay [3]; 79.5% in assay [4] (setting [7]); 91.5% in assay [4] (setting [8]). In assay [4] (H69AR cells + 2 uM doxorubicin), the differential viability (reversal) was 12% (inactive). The inhibition was -1.82% (inactive) in assay [5] and 0.98% (inactive) in assay [6].
Turning to `O=C(Cn1cnc2c(cnn2-c2ccc(F)cc2)c1=O)N1CCN(c2ccccc2)CC1`, the viability in assay [1] was 97% (inactive); in assay [2], 94% (inactive); in assay [3], 70.3% (inactive); in assay [4] (setting [7]) it was 65.8%; in assay [4] (setting [8]), 70.3%. Besides, in assay [4] (H69AR cells + 2 uM doxorubicin), the differential viability (reversal) was 4.54% (inactive). Moreover, the inhibition in assay [5] was 0.39% (inactive); in assay [6], -5.57% (inactive).
`CN=c1sc2ccccc2n1CC(O)COCc1ccco1` (stereo unspecified): the viability is 107% (inactive) in assay [1]; 86.6% (inactive) in assay [2]; 98.4% (inactive) in assay [3]; 87.5% in assay [4] (setting [7]); 98.4% in assay [4] (setting [8]). In assay [4] (H69AR cells + 2 uM doxorubicin), the differential viability (reversal) is 10.8% (inactive). In addition, the figures for the inhibition in assay [5] and in assay [6] were -8.49% (inactive) and 1.94% (inactive), respectively.
Regarding `CC(=N\O)/C(CN(C)C)=N/O`, the viability is 97% (inactive) in assay [1]; 88.7% (inactive) in assay [2]; 91.5% (inactive) in assay [3]; 97.9% in assay [4] (setting [7]); 91.5% in assay [4] (setting [8]). Also, the differential viability (reversal) in assay [4] (H69AR cells + 2 uM doxorubicin) was -6.4% (inactive). The inhibition in assay [5] is -1.78% (inactive); in assay [6], 25.6% (inactive).
As to `COc1nc(NCCc2ccc(OC)c(OC)c2)nc(NC(C)(C)CO)n1`, the viability in assay [1] was 96% (inactive); in assay [2] it was 113% (inactive); in assay [3], 95.5% (inactive); in assay [4] (setting [7]), 87.8%; in assay [4] (setting [8]), 95.5%. For the same compound, in assay [4] (H69AR cells + 2 uM doxorubicin), the differential viability (reversal) was 7.75% (inactive). Also, the inhibition was -3.38% (inactive) in assay [5] and -1.31% (inactive) in assay [6].
As for `Nc1ccc(S(=O)(=O)c2ccc(N)cc2)cc1`, the viability in assay [1] was 95% (inactive); in assay [2], 85.9% (inactive); in assay [3], 106% (inactive); in assay [4] (setting [7]), 87.1%; in assay [4] (setting [8]), 106%. Also, the differential viability (reversal) in assay [4] (H69AR cells + 2 uM doxorubicin) is 19.4% (inactive). The inhibition in assay [5] is -2.21% (inactive); in assay [6], 5.17% (inactive).
As for `CN(C)C(=O)COc1ccc2cc(-c3ccccc3)c(=O)oc2c1`, the viability was 93% (inactive) in assay [1]; 98.1% (inactive) in assay [2]; 90.7% (inactive) in assay [3]; 92.9% in assay [4] (setting [7]); 90.7% in assay [4] (setting [8]). In assay [4] (H69AR cells + 2 uM doxorubicin), the differential viability (reversal) was -2.2% (inactive). Further, the inhibition in assay [5] was -7.12% (inactive); in assay [6], -4.18% (inactive).
